Measurements published in ChEMBL document CHEMBL2424523, “2,3,9- and 2,3,11-trisubstituted tetrahydroprotoberberines as D2 dopaminergic ligands” (Eur J Med Chem, 2013).

What was measured:
[1] = molecular target: D(2) dopamine receptor (Rattus norvegicus, UniProt P61169); assay: Displacement of [3H]-raclopride from dopamine D2 receptor in rat striatal membranes after 1 hr by liquid scintillation counting analysis; type: cell membranes, Membrane
Outline: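 200 µg protein incubated 1 h at 25 °C with 0.5 nM [3H]raclopride. Nonspecific binding defined with 50 µM apomorphine. GF/B filtration, scintillation counting. Mean ± SEM of 3-5 experiments.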

[2] = organism: Rattus norvegicus; assay: Selectivity ratio of Ki for dopamine D1 receptor in rat striatal membranes to Ki for dopamine D2 receptor in rat striatal membranes; type: cell membranes; conditions: Membrane
Outline: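 Ratio Ki(D1)/Ki(D2) from striatal membrane displacement assays: [3H]SCH 23390 at 0.25 nM (D1) and [3H]raclopride at 0.5 nM (D2), each incubated 1 h at 25 °C, with filtration and scintillation counting. Ki data are from 3-5 experiments.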

[3] = Cytotoxicity against human neutrophil assessed as cell viability at 0.3 uM after 24 hrs by MTT assay; type: cell-based
Outline: (§1)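 Human peripheral blood neutrophils isolated from healthy-donor buffy coats by Ficoll-Hypaque, plated at 2 x 10^5 cells/mL in RPMI. Concentrations chosen from D2 Ki. Incubated 24 h at 37 °C, 5% CO2. MTT (1 mg/mL solution) added for 60 min, formazan dissolved in DMSO, absorbance read at 570/630 nm. Mean ± SEM, n=3.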

[4] = molecular target: D(1A) dopamine receptor (Rattus norvegicus, UniProt P18901); assay: Displacement of [3H]-SCH 23390 from dopamine D1 receptor in rat striatal membranes after 1 hr by liquid scintillation counting analysis; type: cell membranes, Membrane
Sequence of D(1A) dopamine receptor (P18901 whole entry): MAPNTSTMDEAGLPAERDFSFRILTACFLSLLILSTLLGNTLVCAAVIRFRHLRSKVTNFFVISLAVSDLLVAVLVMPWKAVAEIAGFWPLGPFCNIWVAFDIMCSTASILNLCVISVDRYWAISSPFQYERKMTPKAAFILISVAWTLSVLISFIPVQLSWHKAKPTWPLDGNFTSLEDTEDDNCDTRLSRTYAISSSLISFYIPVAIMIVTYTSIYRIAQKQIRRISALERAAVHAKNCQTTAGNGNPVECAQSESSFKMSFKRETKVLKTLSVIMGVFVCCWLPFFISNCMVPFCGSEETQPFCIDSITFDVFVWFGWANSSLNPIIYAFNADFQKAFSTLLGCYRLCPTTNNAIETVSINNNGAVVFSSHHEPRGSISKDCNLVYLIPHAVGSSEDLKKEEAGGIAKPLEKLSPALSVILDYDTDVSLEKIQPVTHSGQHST
Outline: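 Striatal membranes washed twice by centrifugation at 20000g in Tris-HCl (50 mM, pH 7.4), then resuspended in Tris with 5 mM MgSO4, 0.5 mM EDTA and 0.02% ascorbate. 100 µg protein incubated 1 h at 25 °C with 0.25 nM [3H]SCH 23390. Nonspecific binding defined with 30 µM SK&F 38393. Filtered on GF/B, scintillation counted. Mean ± SEM of 3-5 experiments.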

[5] = Cytotoxicity against human neutrophil assessed as cell viability at 0.1 uM after 24 hrs by MTT assay; type: cell-based; outline: as §1
[6] = Cytotoxicity against human neutrophil assessed as cell survival at 0.1 uM after 24 hrs by annexin V-FITC/propidium iodide staining-based flow cytometric analysis
Outline: (§2)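 Freshly isolated human blood neutrophils (Ficoll-Hypaque, healthy-donor buffy coats) at 2 x 10^6 cells/mL in supplemented RPMI. Cultured 24 h at 37 °C, 5% CO2, with or without compound. Annexin V-FITC/PI flow cytometry on 1 x 10^4 cells. Early apoptotic = annexin V+/PI−, late apoptotic/necrotic = V+/PI+, viable = V−/PI−. Mean ± SEM, n=3.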

[7] = Induction of apoptosis in human neutrophil at 0.1 uM after 24 hrs by annexin V-FITC/propidium iodide staining-based flow cytometric analysis; type: cell-based; outline: as §2
[8] = Cytotoxicity against human neutrophil assessed as cell viability at 3 uM after 24 hrs by MTT assay; type: cell-based; outline: as §1
[9] = Cytotoxicity against human neutrophil assessed as cell viability at 10 uM after 24 hrs by MTT assay; type: cell-based; outline: as §1
[10] = Cytotoxicity against human neutrophil assessed as cell viability at 100 uM after 24 hrs by MTT assay; type: cell-based; outline: as §1

Sequence of D(2) dopamine receptor (P61169 whole entry): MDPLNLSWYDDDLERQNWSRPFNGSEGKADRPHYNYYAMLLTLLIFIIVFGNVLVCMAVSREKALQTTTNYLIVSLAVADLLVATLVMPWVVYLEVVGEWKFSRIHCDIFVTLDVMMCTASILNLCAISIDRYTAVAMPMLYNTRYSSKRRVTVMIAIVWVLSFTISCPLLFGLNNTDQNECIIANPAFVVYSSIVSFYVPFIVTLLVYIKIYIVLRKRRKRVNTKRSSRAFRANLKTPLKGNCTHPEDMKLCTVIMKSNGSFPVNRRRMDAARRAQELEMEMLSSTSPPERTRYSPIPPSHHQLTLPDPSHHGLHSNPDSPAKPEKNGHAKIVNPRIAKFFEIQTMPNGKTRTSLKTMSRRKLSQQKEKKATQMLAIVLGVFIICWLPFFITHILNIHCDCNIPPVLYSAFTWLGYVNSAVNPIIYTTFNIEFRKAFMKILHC

| Ki ([1]; read-out: Ki) [nM] | Ratio Ki [2] | Ki ([4]; read-out: Ki) [nM] | Ki ([1]; read-out: pKi (converted)) [nM] | Ki ([4]; read-out: pKi (converted)) [nM] | Compound | Activity [3] | Activity [5] | Activity [6] | Activity [7] | Activity [8] | Activity [9] | Activity [10] |
| --- | --- | --- | --- | --- | --- | --- | --- | --- | --- | --- | --- | --- |
| 35 | 10 | 344 | 28.2 | 339 | Oc1cccc2c1CN1CCc3cc4c(cc3C1C2)OCO4 (configuration not stated) |  | Non-toxic | Non-toxic | Non-toxic |  |  |  |
| 396 | 7.5 | 2960 | 389 | 2630 | Oc1ccc2c(c1)CC1c3cc(O)c(O)cc3CCN1C2 (configuration not stated) |  |  |  |  | Non-toxic |  |  |
| 93 |  | 3780 | 85.1 | 3470 | Oc1cc2c(cc1O)C1Cc3cccc(O)c3CN1CC2 (configuration not stated) |  | Non-toxic | Non-toxic | Non-toxic |  |  |  |
| 7510 | 4.4 | 33000 | 6920 | 32400 | Oc1ccc2c(c1)CC1c3cc4c(cc3CCN1C2)OCO4 (configuration not stated) |  |  |  |  |  | Non-toxic |  |

Continued, compound first:

| Compound | Ki ([1]; read-out: Ki) [nM] | Ratio Ki [2] | Ki ([4]; read-out: Ki) [nM] | Ki ([1]; read-out: pKi (converted)) [nM] | Ki ([4]; read-out: pKi (converted)) [nM] | Activity [3] | Activity [5] | Activity [6] | Activity [7] | Activity [8] | Activity [9] | Activity [10] |
| --- | --- | --- | --- | --- | --- | --- | --- | --- | --- | --- | --- | --- |
| Oc1ccc2c(c1)CC1c3cc(O)c(Cl)cc3CCN1C2 (configuration not stated) | 188 | 0.6 | 107 |  |  | Non-toxic |  |  |  |  |  |  |
| COc1ccc2c(c1)CC1c3cc(O)c(O)cc3CCN1C2 (configuration not stated) | 78 | 14.2 | 1110 | 74.1 | 955 |  | Non-toxic | Non-toxic | Non-toxic |  |  |  |
| COc1cc2c(cc1OC)C1Cc3cccc(OC)c3CN1CC2 (configuration not stated) | 393 | 10 | 3930 | 363 | 3630 |  |  |  |  | Non-toxic |  |  |
| COc1ccc2c(c1)CC1c3cc4c(cc3CCN1C2)OCO4 (configuration not stated) | 1330 | 1.8 | 2370 | 1150 | 1700 |  |  |  |  | Non-toxic |  |  |
| COc1ccc2c(c1)CC1c3cc(OC)c(OC)cc3CCN1C2 (configuration not stated) | 8540 | 0.5 | 4310 | 5130 | 4170 |  |  |  |  |  | Non-toxic |  |
| COc1ccc2c(c1)CC1c3cc(OC)c(Cl)cc3CCN1C2 (configuration not stated) | 2050 | 0.9 | 1810 |  | 1740 |  |  |  |  | Non-toxic |  |  |
| COc1ccc2c(c1)CC1c3cc(OCc4ccccc4)c(OCc4ccccc4)cc3CCN1C2 (configuration not stated) | 40900 | 1 | 40600 | 41700 |  |  |  |  |  |  |  | Non-toxic |
